Most compounds without a hit are left out; they make up all but 0.6% or so of the library.
Efflux pump mplx: inhibitors of Candida antifungal efflux pumps expressed in yeast. S. cerevisiae Candida pump triplex, Nile Red efflux. inhibition, % at 10 µM. 0.44% of 330,000 active. AID 485275;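 active means plate passing quality check with inhibition over a set limit, or well fluorescence over plate mean plus 4 SD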;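 further: Nile Red retained in pooled yeast measured as flow cytometry median fluorescence; 0% = buffer negative control and 100% = Enniatin B positive control; higher means more Nile Red kept so more efflux inhibition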
STK33 inh: human STK33 kinase inhibition; inhibition, % at 10 µM; Q9BYT3; 0.073% of 320,000 active; purified STK33, MBP phosphorylation, ADP-Glo luminescence;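 active means inhibition at or above 25%, using the most active replicate where run in duplicate; inactive means inhibition below 25%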
Target sequence (Q9BYT3 whole entry, looked up): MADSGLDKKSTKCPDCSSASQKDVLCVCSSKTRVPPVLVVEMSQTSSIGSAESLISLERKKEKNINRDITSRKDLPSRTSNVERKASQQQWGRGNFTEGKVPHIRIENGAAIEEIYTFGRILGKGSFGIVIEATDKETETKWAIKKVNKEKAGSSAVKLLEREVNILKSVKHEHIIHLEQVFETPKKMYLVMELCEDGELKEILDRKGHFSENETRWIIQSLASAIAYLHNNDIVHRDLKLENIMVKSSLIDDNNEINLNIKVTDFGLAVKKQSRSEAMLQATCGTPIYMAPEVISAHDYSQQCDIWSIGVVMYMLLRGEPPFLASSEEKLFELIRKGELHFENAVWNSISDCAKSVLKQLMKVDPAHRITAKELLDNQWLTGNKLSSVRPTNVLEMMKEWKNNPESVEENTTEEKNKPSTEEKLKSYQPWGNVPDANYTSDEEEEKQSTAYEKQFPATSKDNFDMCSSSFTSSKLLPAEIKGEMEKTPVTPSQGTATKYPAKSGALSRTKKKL
PolyA inhibitor: inhibitors of polyadenylation in S. cerevisiae. S. cerevisiae SKY197-pL101 polyadenylation reporter, beta-gal luminescence; efflux-impaired pdr1/pdr3 knockout yeast; score 100 = 6 SD above DMSO. AID 1875. 0.02% of 300,000 active. activity score, % at 12 µM;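 active means lowest replicate activity score at least 50, where 100 means six control SD above control mean; inconclusive means lowest score under 50 but half or more replicates reach 50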;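 further: yeast exposed to compound for 9 h at 30 °C; higher score means more reporter readthrough which indicates perturbed polyadenylation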
GSK3beta inhib: inhibitors of human GSK3beta kinase | P49841 | 0.038% of 300,000 active | activity score (negative = inhibition), % at 10 µM | GST-GSK3beta kinase, ADP-Glo luminescence, 60 min; active compounds read low;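 active means more than half of replicate wells score below -50%, meaning over 50% inhibition versus plate controls; inconclusive means some replicates but at most half score below -50%; inactive means no replicate scores below -50%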;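 further: 0% = median DMSO wells and -100% = median GW8510 positive control wells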
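Assay system: GST-tagged human GSK3beta kinase, cell-free; Input: 1.6 ng GSK3beta; Medium: Tris/MgCl2 kinase buffer; Timing: 60 min enzyme reaction, room temperature; Signal: ADP-Glo luminescence quantifying ADP generated by kinase; Evaluation: score relative to plate controls; Benchmarks: DMSO neutral wells and GW8510 at 20 µM as positive.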
GSK3A inh: inhibitors of human GSK-3 alpha kinase; ADP-Glo luminescence, 60 min; P49840; inhibition, % at 10 µM; 0.1% of 320,000 active;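 active means more than half of replicates show inhibition above 20%; inconclusive means some but at most half of replicates above 20% inhibition; inactive means no replicate shows inhibition above 20%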;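 further: GST-tagged GSK-3 alpha with peptide substrate and 25 µM ATP; 0% = DMSO neutral wells and 100% = GW8510 positive control wells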
Yeast cmpd fluor: counter-screen for efflux pump inhibitors: compound fluorescence; 4% of 1,700 active; fluorescence ratio to DMSO, % at 10 µM; S. cerevisiae AD/pABC3, flow cytometry; shares compounds with Efflux pump mplx;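 active means fluorescence ratio to DMSO above its plate's cutoff, the plate mean ratio plus 5 SD, cut at about 210% in these data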;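 further: unstained yeast with no Nile Red so the signal is compound autofluorescence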
Mdr1 pump inh: blocks the Candida albicans Mdr1 efflux pump in yeast. inhibition, % at 10 µM. S. cerevisiae AD/CaMDR1, Nile Red efflux, flow cytometry. 1% of 1,700 active. AID 588518. shares compounds with Efflux pump mplx; in the data active means inhibition above about 26%;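 further: 0% = DMSO vehicle and 100% = reference inhibitor; higher means more Nile Red retained so more efflux inhibition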
CaCdr2 efflux inh: inhibitors of Candida albicans Cdr2 efflux pump; 4% of 1,700 active; Nile Red retention ratio vs DMSO, % at 10 µM; AID 588520; S. cerevisiae AD/CaCDR2, Nile Red retention, flow cytometry; shares compounds with Efflux pump mplx; in the data active means Nile Red retention ratio vs DMSO above about 190%;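 further: higher ratio means more blocking of Cdr2 efflux of the dye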
Cdr1 pump inh: blocks the Candida albicans Cdr1 efflux pump in yeast; inhibition, % at 10 µM; shares compounds with Efflux pump mplx; 1% of 1,700 active; S. cerevisiae AD/CaCDR1, Nile Red efflux, flow cytometry;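 active means inhibition above the screen-wide mean plus twice its standard deviation, cut at about 32% in these data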
An asterisk follows results filed as active; ? = inconclusive; / = no result given.

SMILES | Efflux pump mplx | STK33 inh | PolyA inhibitor | GSK3beta inhib | GSK3A inh | Yeast cmpd fluor | Mdr1 pump inh | CaCdr2 efflux inh | Cdr1 pump inh
CC[N+](C)(C)CCN(Cc1ccc(Cl)cc1)c1ccccn1 | 0.0 | -0.8 | 10.2 | 7.4 | -0.2 | / | / | / | /
Oc1[nH]c2ccccc2c1/C=N/N1CCCCC1 | 6.7* | -1.6 | 6.8 | -3.3 | 6.8 | 102.2 | 0.0 | 98.1 | 0.0
CCc1cc2c(-c3ccccc3)cc(=O)oc2c(CN2CCOCC2)c1O | 0.8* | 0.1 | -11.5 | 1.8 | 0.4 | 105.8 | 0.2 | 118.2 | 0.1
CCOC(Cn1c(SCc2cc(C(C)=O)ccc2OC)nc2ccccc2c1=O)OCC | -0.2 | -0.8 | -2.9 | 2.8 | -1.4 | / | / | / | /
Cc1nn(C)cc1/C=C/C(=O)c1ccccc1 | -0.1 | 5.4 | -4.3 | -1.3 | -0.5 | / | / | / | /
COc1cccc(-c2sc3cc(OC)c(OC)cc3c2-c2ccc(OCCN3CCCCC3)cc2)c1 | 0.7 | / | / | / | / | 98.2 | -0.1 | 116.4 | 0.1
CCOC(=O)C1CCCCN1Cc1cccc(Oc2ccccc2)c1 (stereo not drawn) | 0.0 | 1.1 | -14.5 | 5.4 | -3.5 | / | / | / | /
CC(CNC(=O)c1ccc(OC2CCN(Cc3ccccn3)CC2)cc1)Oc1cccnc1 (stereo not drawn) | 0.1 | 0.6 | 11.0 | 2.0 | 1.0 | / | / | / | /
O=C(CC1C[C@H](C(=O)N2CCOCC2)[C@@]2(CCC3CCCC3)c3[nH]c4ccccc4c3CCN2C1=O)NCCN1CCOCC1 (stereo partly drawn) | 0.0 | -0.6 | / | / | -0.5 | / | / | / | /
CCOC(=O)c1ccc(Nc2cc(C)nc(-c3ccccc3)n2)cc1 | 30.7* | -0.4 | -14.8 | -0.3 | -2.4 | 102.2 | -0.2 | 100.1 | 0.1
O=C(Cc1ccccc1)NN1C(=O)/C(=C/c2ccc(C(=O)O)cc2)SC1=S | 0.3 | 1.2 | 0.9 | 0.7 | -1.6 | 97.8 | -0.2 | 92.0 | 0.0
COc1cccc(-c2sc3ccccc3c2-c2ccc(OCCN3CCCC3)cc2)c1 | 0.5 | -0.3 | / | / | 1.0 | / | / | / | /
CCC(C)N1C(=O)CN(C2CCCCCC2)C(=O)C1c1ccccc1F (stereo not drawn) | 0.1 | -1.0 | -10.9 | -5.3 | 2.9 | / | / | / | /
Cc1ncc2c(n1)-c1cc(F)ccc1SC2 | 0.7 | -0.7 | -1.9 | -0.5 | -1.2 | / | / | / | /
Cc1cccc(C)c1NC(=O)CN1CCN(CCCC(c2ccc(F)cc2)c2ccc(F)cc2)CC1 | 0.0 | / | / | / | / | / | / | / | /
CCCCn1c(SCC(=O)NCc2ccc(OC)c(C(=O)O)c2)nc2cc(S(N)(=O)=O)ccc21 | 0.0 | -3.9 | 7.0 | 2.7 | -2.8 | / | / | / | /
Cc1ccc(CNS(=O)(=O)c2ccc3c(c2)CCN3C(=O)C2CCC2)cc1 | 0.1 | -3.6 | -11.1 | 1.5 | 2.6 | 101.8 | -0.3 | 99.3 | 0.0
O=C1/C(=C/c2ccc(O)c(O)c2)Oc2cc(O)ccc21 | 2.4* | 45.9* | / | / | 49.7 | 103.1 | 0.1 | 153.2 | 0.3
COc1cc2c(cc1OC)C(c1cc(OC)c(OC)cc1[N+](=O)[O-])N(C(C)=O)CC2 (stereo not drawn) | -0.3 | -1.8 | -0.1 | 1.4 | -1.2 | / | / | / | /
COc1ccc(-c2cc(N3C(=O)Nc4ccccc4N3O)n[nH]2)cc1 | 6.5* | -0.4 | 16.3 | 0.0 | -0.1 | 97.8 | -0.2 | 100.1 | 0.0
Cc1ccccc1C(=O)Nc1ccc(S(=O)(=O)Nc2onc(C)c2C)cc1 | 0.1 | -1.3 | -4.1 | 0.9 | -4.1 | / | / | / | /
Nc1nc2c(F)cccc2s1 | 2.2* | 0.7 | -7.9 | -0.7 | -1.4 | 99.0 | -0.2 | 105.1 | 0.0
COc1ccc(NC(=O)CN(C)C(=O)/C=C/c2cn(-c3ccccc3)nc2-c2ccc(C)cc2)cc1 | 0.5* | 6.8 | 11.4 | -0.5 | -0.1 | 91.0 | -0.4 | 112.4 | -0.1
COc1ccc(NC(=O)CN(C)C(=O)/C=C/c2cn(-c3ccccc3)nc2-c2ccc(F)cc2)cc1 | 0.0 | -0.8 | 15.9 | 0.9 | -1.2 | / | / | / | /
COc1cc(/C=c2\sc3nc(=O)c(-c4ccccc4)nn3c2=O)ccc1OCCC(C)C | 0.2 | -1.9 | / | / | -2.1 | / | / | / | /
SMILES | Efflux pump mplx | STK33 inh | PolyA inhibitor | GSK3beta inhib | GSK3A inh | Yeast cmpd fluor | Mdr1 pump inh | CaCdr2 efflux inh | Cdr1 pump inh
CCSc1cc(N2CCCC2)nc(-c2ccccc2Cl)n1 | 0.0 | -1.0 | 3.1 | -1.5 | -0.4 | 106.2 | -0.2 | 95.6 | -0.1
CC(C)(C)OC(=O)C[C@H]1C/C=C\C[C@@H](CC(=O)NCCO)C(=O)NCCOC1=O | -0.3 | 0.1 | / | / | -0.8 | / | / | / | /
Cc1cc(C)c(S(=O)(=O)Nc2ccc(O)c(Sc3ncn[nH]3)c2)cc1C | -0.1 | -0.1 | -0.7 | 1.4 | -1.8 | 91.9 | -0.2 | 91.1 | 0.0
Cc1ccccc1N=Nc1c(O)[nH]c2ccccc12 | 0.1 | 1.7 | -6.5 | 1.2 | 3.6 | / | / | / | /
Cc1cc(C(=O)N/N=C/c2cccc([N+](=O)[O-])c2)c2ccccc2n1 | 8.3* | -1.8 | -3.7 | -4.2 | 3.7 | 845.4* | 60.3* | 113.8 | 1.9
CC(OC(=O)C1CC1)C(=O)Nc1cccc(S(=O)(=O)N2CCOCC2)c1 (stereo not drawn) | -0.2 | -1.5 | / | / | 0.8 | / | / | / | /
CC(Sc1cccc[n+]1[O-])c1ccccc1 (stereo not drawn) | 0.2 | -1.0 | -5.5 | -0.6 | 1.0 | / | / | / | /
Cc1cc(=O)oc2cc(OC(C(=O)O)c3ccccc3)ccc12 (stereo not drawn) | 1.1* | -0.6 | 5.7 | 1.7 | -0.5 | 101.4 | -0.2 | 87.3 | -0.1
O=C(CCNS(=O)(=O)c1ccc2[nH]c(=O)oc2c1)Nc1ccccc1 | -0.3 | -0.6 | 8.5 | 0.4 | -1.5 | / | / | / | /
CCCN(CCC)C(=O)Cn1c(=O)n(CCCCCC(=O)Nc2ccccc2)c(=O)c2sccc21 | 18.9* | -0.9 | -1.1 | -0.5 | -1.0 | 104.0 | -0.1 | 96.5 | 0.0
C#CCOCCOCCOCCNc1nc(N2CCN(C(=O)CCCCCCCCCCNC(=O)[C@H](CO)n3cc(CCCCCN)nn3)CC2)nc(N2CCN(C(=O)CCCCCCCCCCNC(=O)[C@H](CCCN=C(N)N)n3cc(C[C@@H](C)CC)nn3)CC2)n1 | 0.1 | 20.8 | / | / | 24.3 | / | / | / | /
O=C(Nc1ccccc1Cl)c1ccc(-n2cccn2)c([N+](=O)[O-])c1 | -0.1 | -0.6 | 3.6 | -0.6 | 1.7 | / | / | / | /
COc1ccc(CNC(=O)c2cc3c(=O)n4ccccc4nc3n(Cc3cccnc3)c2=N)cc1 | 0.9* | 4.1 | -0.4 | -0.5 | 6.4 | 96.2 | -0.1 | 105.1 | 0.0

Assay outcomes from PubChem BioAssay.
